pKd: −log10 of the molar value.
Target: human transferrin (Tf) (Homo sapiens, UniProt P02787)
Assay: isothermal titration calorimetry
Assay type: binding
Method in brief: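 Human transferrin in the sample cell, stated as 25 μM in one place and 20 μM in another; dialyzed and degassed before loading. Test compound at 200 μM in the syringe, added by automated titration after an initial dummy injection. Binding isotherm fitted to a two-site model to obtain the thermodynamic parameters.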

Chain of human transferrin (Tf) (P02787 20-698): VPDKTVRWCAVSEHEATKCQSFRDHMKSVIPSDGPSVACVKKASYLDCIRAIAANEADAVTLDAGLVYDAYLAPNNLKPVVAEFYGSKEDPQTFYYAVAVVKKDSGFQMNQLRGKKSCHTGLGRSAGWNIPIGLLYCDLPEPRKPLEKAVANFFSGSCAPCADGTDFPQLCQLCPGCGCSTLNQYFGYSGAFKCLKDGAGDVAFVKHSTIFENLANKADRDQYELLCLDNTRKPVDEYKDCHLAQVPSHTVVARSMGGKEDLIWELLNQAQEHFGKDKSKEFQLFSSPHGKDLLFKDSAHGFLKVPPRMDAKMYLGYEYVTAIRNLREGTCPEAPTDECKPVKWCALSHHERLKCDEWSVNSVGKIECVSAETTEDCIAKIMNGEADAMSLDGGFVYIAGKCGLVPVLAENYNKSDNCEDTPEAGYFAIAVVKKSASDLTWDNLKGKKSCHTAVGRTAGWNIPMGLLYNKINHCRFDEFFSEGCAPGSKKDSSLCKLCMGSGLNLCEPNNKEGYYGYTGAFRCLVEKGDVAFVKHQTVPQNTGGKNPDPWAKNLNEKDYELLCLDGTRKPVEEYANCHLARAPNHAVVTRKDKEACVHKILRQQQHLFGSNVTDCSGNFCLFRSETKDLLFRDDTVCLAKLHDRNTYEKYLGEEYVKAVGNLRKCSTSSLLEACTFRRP

pKd: 5.16
SMILES: CNCCC(Oc1ccc(C(F)(F)F)cc1)c1ccccc1 (stereo not shown) [Fluoxetine]

Source: PMC8928501 (ACS Omega, 2022)
